≈ marks a conversion by molar mass, not a printed value. Calls of active or inactive are those of the source. The rule behind the calls is not given here.
Key:
[1] = 1-Octanol-phosphate buffered saline distribution coefficient, log D of the compound at pH 7.4; format: physicochemical
Summary of the method: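 logD measured by partitioning between 1-octanol and phosphate-buffered saline, pH 7.4.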

[2] = target: Long-chain fatty acid transport protein 1 (Mus musculus, UniProt Q60714); assay: Inhibition of mouse FLAG-tagged FATP1-mediated [1-14C] oleic acid conversion to [1-14C] oleoyl-CoA after 20 mins by scintillation counting analysis
Summary of the method: (§1)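 Purified FLAG-tagged human or mouse FATP1 run in a cell-free acyl-CoA synthetase assay. Protein incubated with 10 µM [1-14C]oleic acid, 0.5 mM ATP, 0.5 mM CoA, 5 mM MgCl2, 30 mM NaCl, 0.05% Triton X-100 and 2 mM DTT in 100 mM Tris-HCl pH 7.4 for 20 min at 37 °C. Free oleate removed by heptane washes. Aqueous-phase radioactivity counted by scintillation. FLAG-luciferase background subtracted. IC50 is the mean of n ≥ 2.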

[3] = target: Long-chain fatty acid transport protein 1 (Homo sapiens, UniProt Q6PCB7); assay: Inhibition of human FLAG-tagged FATP1-mediated [1-14C] oleic acid conversion to [1-14C] oleoyl-CoA after 20 mins by scintillation counting analysis; summary of the method: as §1
[4] = Metabolic stability in mouse liver microsomes assessed as compound remaining after 0.5 hr; format: ADME, Microsome; details: read-out: Stability
Summary of the method: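 Test compound incubated 0.5 h with mouse liver microsomes. Result given as percent of parent remaining.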

Mus musculus [5] = assay: In vivo inhibition of FATP1 in high-fat diet fed mouse assessed as decrease in triglyceride content in soleus muscle at 3 to 30 mg/kg, po after 4 weeks; format: functional, organism-based
Summary of the method: (§2)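 Mice kept on a high-fat diet for 4 weeks and given the compound orally at 3/10/30, 10/30/100 or 1/10/100 mg/kg. The 1–100 mg/kg series was run for 3 weeks. Triglyceride content measured in liver, white gastrocnemius and soleus, compared against HFD vehicle controls, P < 0.05.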

Mus musculus [6] = assay: In vivo inhibition of FATP1 in high-fat diet fed mouse assessed as decrease in triglyceride content in liver at 3 to 30 mg/kg, po after 4 weeks; format: functional, organism-based; summary of the method: as §2
Mus musculus [7] = assay: In vivo inhibition of FATP1 in high-fat diet fed mouse assessed as decrease in triglyceride content in white gastrocnemius muscle at 3 to 30 mg/kg, po after 4 weeks; format: functional, organism-based; summary of the method: as §2
[8] = Ratio of drug uptake in soleus muscle to plasma in mouse at 10 mg/kg, po after 1 week of repeated compound administration; format: ADME, organism-based; design: dose 10 mg/kg, route oral
Summary of the method: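 Mice received repeated oral dosing at 10 mg/kg for 1 week. Soleus and plasma concentrations measured 3 h after dosing. Kp taken as the soleus-to-plasma ratio.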

[9] = Oral bioavailability in mouse at 10 mg/kg; format: ADME, organism-based; details: in vivo
[10] = Clearance in mouse at 1 mg/kg, iv; format: ADME, organism-based; design: dose 1 mg/kg, route intravenous; details: in vivo
Summary of the method: (§3)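 Single 1 mg/kg intravenous dose to mice in DMA/PG/(20% HPβCD in saline) 10/10/80. Values are the mean of two mice.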

[11] = AUC in mouse at 10 mg/kg, po; format: ADME, organism-based; design: dose 10 mg/kg, route oral; details: plasma
Summary of the method: (§4)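 Single 10 mg/kg oral dose to mice in DMA/PG/(20% HPβCD in saline) 10/10/80. Values are the mean of three mice.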

Mus musculus [12] = assay: Free Cmax in mouse at 10 mg/kg, po; format: ADME, organism-based; design: dose 10 mg/kg, route oral; details: in vivo
Summary of the method: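 Free Cmax calculated as plasma unbound fraction (%) multiplied against the […], from mice given 10 mg/kg orally in DMA/PG/(20% HPβCD/saline) 10/10/80, n = 3.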

[13] = Volume of distribution in mouse at 1 mg/kg, iv; format: ADME, organism-based; design: dose 1 mg/kg, route intravenous; details: in vivo; summary of the method: as §3
[14] = Cmax in mouse at 10 mg/kg, po; format: ADME, organism-based; design: dose 10 mg/kg, route oral; details: in vivo; summary of the method: as §4
[15] = Tmax in mouse at 10 mg/kg, po; format: ADME, organism-based; design: dose 10 mg/kg, route oral; details: in vivo; summary of the method: as §4
[16] = Fraction unbound in mouse plasma at 10 mg/kg, po; format: ADME, organism-based; design: dose 10 mg/kg, route oral
Summary of the method: (§5)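 Unbound fraction (%) measured in mouse plasma.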

[17] = Solubility in Japanese Pharmacopoeia second fluid; format: physicochemical; details: pH 6.8
[18] = Solubility in Japanese Pharmacopoeia first fluid; format: physicochemical; details: pH 1.2
Mus musculus [19] = assay: In vivo inhibition of FATP1 in high-fat diet fed mouse assessed as decrease in triglyceride content in soleus muscle at 10 to 100 mg/kg, po after 4 weeks; format: functional, organism-based; summary of the method: as §2
Mus musculus [20] = assay: In vivo inhibition of FATP1 in high-fat diet fed mouse assessed as decrease in triglyceride content in liver at 10 to 100 mg/kg, po after 4 weeks; format: functional, organism-based; summary of the method: as §2
Mus musculus [21] = assay: In vivo inhibition of FATP1 in high-fat diet fed mouse assessed as decrease in triglyceride content in white gastrocnemius muscle at 10 to 100 mg/kg, po after 4 weeks; format: functional, organism-based; summary of the method: as §2
[22] = Clearance in mouse at 5 mg/kg, iv; format: ADME, organism-based; design: dose 5 mg/kg, route intravenous; details: in vivo
[23] = Volume of distribution in mouse at 5 mg/kg, iv; format: ADME, organism-based; design: dose 5 mg/kg, route intravenous; details: in vivo
[24] = Plasma protein binding in mouse at 10 mg/kg, po; format: ADME, organism-based; design: dose 10 mg/kg, route oral; details: read-out: PPB (converted); summary of the method: as §5
Mus musculus [25] = assay: In vivo inhibition of FATP1 in high-fat diet fed mouse assessed as decrease in triglyceride content in liver at 1 to 100 mg/kg, po after 3 weeks
Mus musculus [26] = assay: In vivo inhibition of FATP1 in high-fat diet fed mouse assessed as decrease in triglyceride content in soleus muscle at 1 to 100 mg/kg, po after 3 weeks
Mus musculus [27] = assay: In vivo inhibition of FATP1 in high-fat diet fed mouse assessed as decrease in triglyceride content in white gastrocnemius muscle at 1 to 100 mg/kg, po after 3 weeks

Chain of Long-chain fatty acid transport protein 1 (Homo sapiens, UniProt Q6PCB7) (Q6PCB7 whole entry): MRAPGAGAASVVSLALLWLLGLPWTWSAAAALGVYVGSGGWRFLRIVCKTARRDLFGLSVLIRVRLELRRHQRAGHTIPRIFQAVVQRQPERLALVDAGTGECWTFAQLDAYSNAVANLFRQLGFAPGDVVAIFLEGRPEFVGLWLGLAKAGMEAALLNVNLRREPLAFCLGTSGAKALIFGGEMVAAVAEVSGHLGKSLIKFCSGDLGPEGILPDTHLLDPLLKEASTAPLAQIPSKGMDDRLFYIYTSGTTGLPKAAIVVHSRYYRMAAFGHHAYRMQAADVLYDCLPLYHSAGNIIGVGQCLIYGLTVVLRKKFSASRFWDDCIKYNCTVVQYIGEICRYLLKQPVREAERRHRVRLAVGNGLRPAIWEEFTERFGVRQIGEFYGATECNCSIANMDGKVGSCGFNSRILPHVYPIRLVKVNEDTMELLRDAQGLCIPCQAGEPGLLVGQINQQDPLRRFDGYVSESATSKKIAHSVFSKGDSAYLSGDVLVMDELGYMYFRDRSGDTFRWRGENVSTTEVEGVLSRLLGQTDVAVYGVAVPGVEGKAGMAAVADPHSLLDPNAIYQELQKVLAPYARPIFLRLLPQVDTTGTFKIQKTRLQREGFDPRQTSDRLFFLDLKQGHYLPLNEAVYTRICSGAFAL
Chain of Long-chain fatty acid transport protein 1 (Mus musculus, UniProt Q60714) (Q60714 whole entry): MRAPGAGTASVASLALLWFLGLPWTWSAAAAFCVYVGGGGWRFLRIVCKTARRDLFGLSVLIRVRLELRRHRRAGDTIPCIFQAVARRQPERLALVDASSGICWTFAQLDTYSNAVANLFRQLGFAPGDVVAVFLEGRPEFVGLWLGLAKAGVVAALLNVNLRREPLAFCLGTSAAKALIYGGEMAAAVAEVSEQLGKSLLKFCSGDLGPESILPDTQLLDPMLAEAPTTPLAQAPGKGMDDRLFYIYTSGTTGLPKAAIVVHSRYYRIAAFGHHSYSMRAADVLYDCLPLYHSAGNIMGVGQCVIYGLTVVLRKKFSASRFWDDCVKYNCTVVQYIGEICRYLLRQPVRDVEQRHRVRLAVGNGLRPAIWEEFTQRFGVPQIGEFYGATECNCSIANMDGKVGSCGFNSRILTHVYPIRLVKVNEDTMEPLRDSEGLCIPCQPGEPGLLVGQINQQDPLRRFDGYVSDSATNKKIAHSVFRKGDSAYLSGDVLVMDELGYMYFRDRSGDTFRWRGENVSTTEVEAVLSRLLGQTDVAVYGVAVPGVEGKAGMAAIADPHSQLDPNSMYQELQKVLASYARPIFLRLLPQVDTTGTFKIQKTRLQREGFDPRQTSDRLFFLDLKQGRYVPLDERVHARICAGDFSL

| SMILES | logD [1] | IC50 [2] [µM] | IC50 [3] [nM] | remaining at 0.5 h [4] [%] | also measured |
| --- | --- | --- | --- | --- | --- |
| O=C(CN1CCN(c2ccc(F)cn2)CC1)c1n[nH]c2ccccc12 | 2.8 | > 10 | > 1000 | – | – |
| O=C(CN1CCN(c2ncccn2)CC1)Nc1nc2c(s1)CCCC2 | 3.7 | > 10 | > 1000 | – | – |
| O=C(CN1CCN(c2ccc(F)cn2)CC1)c1c[nH]c2ccccc12 | – | > 10 | > 1000 | – | – |
| O=C(CN1CCN(c2ccncc2)CC1)Nc1nc2c(s1)CCCC2 | 2 | > 10 | > 1000 | – | – |
| O=C(CN1CCN(C2CCCCC2)CC1)Nc1nc2c(s1)CCCC2 | 3 | > 10 | > 1000 | – | – |
| O=C(CN1CCN(c2ccc(F)cn2)CC1)c1ncc2ccccn12 | – | > 10 | > 1000 | – | – |
| O=C(CN1CCN(c2nccs2)CC1)Nc1nc2c(s1)CCCC2 | 3.8 | 7.9 | 520 | – | – |
| Cc1ccc(N2CCN(CC(=O)Nc3nc4c(s3)CCCC4)CC2)cc1 | 4.8 | > 10 | 250 | – | – |
| O=C(CN1CCN(C(=O)c2ccccc2)CC1)Nc1nc2c(s1)CCCC2 | 2.1 | > 10 | > 1000 | – | – |
| Cc1nc(NC(=O)CN2CCN(c3ccc(F)cc3)CC2)sc1C | 3.7 | 1.7 | 430 | 56 | – |
| Cc1nc2ccccn2c1C(=O)CN1CCN(c2ccccc2)CC1 | – | – | 3000 | – | – |
| O=C(CN1CCN(c2ccc(F)cc2)CC1)Nc1nccs1 | 2.8 | > 10 | > 1000 | – | – |
| O=C(CN1CCN(c2cccc(F)c2)CC1)Nc1nc2c(s1)CCCC2 | – | > 10 | > 1000 | – | – |
| O=C(CN1CCN(c2cccnc2)CC1)Nc1nc2c(s1)CCCC2 | 3.3 | > 10 | > 1000 | – | – |
| CCN(C(=O)CN1CCN(c2ccc(F)cn2)CC1)c1nc2c(s1)CCCC2 | – | > 10 | 780 | – | – |

Now from value to compound, other results behind:

| logD [1] | IC50 [2] [µM] | IC50 [3] [nM] | remaining at 0.5 h [4] [%] | SMILES | also measured |
| --- | --- | --- | --- | --- | --- |
| 4.3 | 9 | 280 | – | O=C(CN1CCN(c2ccccc2)CC1)Nc1nc2c(s1)CCCC2 | – |
| 3.9 | 0.62 | 41 | 65 | CN(C(=O)CN1CCN(c2ccc(F)cn2)CC1)c1nc2c(s1)CCCC2 | – |
| 2.1 | 0.16 | 100 | 86 | O=C(CN1CCN(c2ccc(F)cn2)CC1)c1cnc2n1CCCC2 | – |
| 4 | > 10 | 490 | – | O=C(CN1CCN(c2ccc(F)cc2)CC1)Nc1nc2c(s1)CCC2 | – |
| 3 | 5.4 | 180 | 53 | O=C(CN1CCN(c2ccc(F)cc2)CC1)Nc1nc2c(o1)CCCC2 | – |
| 4.5 | 4 | 77 | 42 | O=C(CN1CCN(c2ccc(F)cc2)CC1)Nc1nc2c(s1)CCCC2 | – |
| 2.5 | 0.4 | 190 | 55 | Cc1nc2n(c1C(=O)CN1CCN(c3ccc(F)cn3)CC1)CCCC2 | – |
| 3.9 | 1.9 | 470 | 76 | O=C(CN1CCN(c2ccc(F)cn2)CC1)c1coc2ccccc12 | – |
| 4.4 | > 10 | 490 | – | O=C(CN1CCN(c2ccc(F)cc2)CC1)Nc1nc2ccccc2s1 | – |
| 2.8 | 0.39 | 430 | 52 | Cc1nc2ccccn2c1C(=O)CN1CCN(c2ccc(F)cn2)CC1 | inhibition (Mus musculus [5]): inactive; inhibition (Mus musculus [6]): inactive; inhibition (Mus musculus [7]): inactive; Kp at 168 h [8]: 1.1; bioavailability [9]: 21%; clearance [10]: 6.4 mL/min/kg; AUC [11]: 5500 ng·h/mL; fCmax (Mus musculus [12]): 0.61 µg/mL; Vd [13]: 0.2 L/kg; Cmax [14]: 2200 ng/mL; Tmax [15]: 19.8 min; fraction unbound [16]: 0.275; solubility [17]: 350 µg/mL (≈ 990 µM); solubility [18]: > 700 µg/mL |
| 3.9 | 4.9 | 200 | – | O=C(CN1CCN(c2ccccn2)CC1)Nc1nc2c(s1)CCCC2 | – |
| 5 | 2 | 120 | – | O=C(CN1CCN(c2ccc(F)cc2)CC1)Nc1nc2c(s1)CCCCC2 | – |
| 5.1 | 5.1 | 26 | 30 | CC1CCc2sc(NC(=O)CN3CCN(c4ccc(F)cc4)CC3)nc2C1 (stereo unspecified) | inhibition (Mus musculus [19]): inactive; inhibition (Mus musculus [20]): inactive; inhibition (Mus musculus [21]): inactive; Kp at 168 h [8]: 0.33; bioavailability [9]: 62%; clearance [22]: 46 mL/min/kg; Vd [23]: 1.5 L/kg; AUC [11]: 2300 ng·h/mL; fCmax (Mus musculus [12]): 0.0077 µg/mL; Cmax [14]: 1800 ng/mL; Tmax [15]: 15 min; fraction unbound [24]: 0.0043; fraction unbound [16]: 0.0043; solubility [17]: 0.7 µg/mL (≈ 1.8 µM); solubility [18]: 540 µg/mL (≈ 1390 µM) |
| 2.5 | 0.29 | 130 | 98 | O=C(CN1CCN(c2ccc(F)cn2)CC1)c1cnc2ccccn12 | – |
| 2.7 | 1.7 | 100 | 63 | O=C(CN1CCN(c2ccc(F)cn2)CC1)Nc1nc2c(o1)CCCC2 | – |
| 2.5 | 1.1 | 330 | 84 | O=C(CN1CCN(c2ccc(F)cn2)CC1)c1cnn2ccccc12 | – |
| 4.1 | 0.6 | 46 | 63 | O=C(CN1CCN(c2ccc(F)cn2)CC1)Nc1nc2c(s1)CCCC2 | Kp at 168 h [8]: 0.03; bioavailability [9]: 100%; clearance [10]: 5 mL/min/kg; AUC [11]: 36000 ng·h/mL; fCmax (Mus musculus [12]): 0.0083 µg/mL; Vd [13]: 0.57 L/kg; Cmax [14]: 5500 ng/mL; Tmax [15]: 19.8 min; fraction unbound [16]: 0.0015; solubility [17]: 2.4 µg/mL (≈ 6.39 µM); solubility [18]: 700 µg/mL (≈ 1860 µM); inhibition (Mus musculus [25]): inactive; inhibition (Mus musculus [26]): inactive; inhibition (Mus musculus [27]): inactive |

From ChEMBL document CHEMBL2375259, “Arylpiperazines as fatty acid transport protein 1 (FATP1) inhibitors with improved potency and pharmacokinetic properties” (Bioorg Med Chem Lett, 2013)
